# Measurements of several laboratories.
# Compare with care: the assays were run in different laboratories.
# Target: Tyrosine-protein kinase BTK (BTK, Homo sapiens, UniProt Q06187)
Compound,read-out,action,method,tested at,quantity,result
COc1ncccc1-c1cnn2ccc(N3CCN(C(=O)OC(C)C)CC3)nc12,binding,,competition with immobilised ligand,1 µM,remaining binding,68%
CC(C)(C)c1cc(C=C(C#N)C#N)cc(Br)c1O,enzyme activity,inhibitor,,0.5 µM,remaining activity,101%
Cc1nn(C)cc1-c1nc2c(N3CCN(Cc4ccc(Cl)cc4)CC3)c(Cl)cnc2[nH]1,binding,,competition with immobilised ligand,1 µM,remaining binding,100%
Cn1cncc1[C@@](O)(COc1ccc(C#N)cc1-c1ccc(OC(F)(F)F)cc1)c1ccc(C#N)cc1,cell-free assay,,competition with immobilised ligand,1 µM,remaining binding,82%
C#Cc1n[nH]c2c(-c3cn(C(C)c4ccccn4)c(=O)[nH]c3=O)cc(F)cc12 (centres unmarked),enzyme activity,inhibitor,,1 µM,inhibition,1.7%
Nc1ncc(-c2nc(N3CCOCC3)nc(N3CCOCC3)n2)c(C(F)F)n1,binding,,competition with immobilised ligand,10 µM,remaining binding,26%
O=c1[nH]c2ccccc2n1C1CCN(Cc2ccc(-c3[nH]c4cc5ncnc5cc4nc3-c3ccccc3)cc2)CC1,cell-free assay,,,0.5 µM,remaining signal,98.4%
N#CC1(c2ccccn2)CCN(Cc2cc(C(=O)O)c(=O)n3ccccc23)CC1,cell-free assay,,competition with immobilised ligand,1 µM,remaining binding,100%
